DNMT1 block – blocks human DNA methyltransferase DNMT1; 360,000 compounds, 0.83% hits; inhibition (reported as % activation of signal), % at 10 µM; DNMT1 molecular beacon, Hinp1I cleavage, fluorescence; in the data active = inhibition above about 50%
Target sequence (P26358 504-1616 limits assumed): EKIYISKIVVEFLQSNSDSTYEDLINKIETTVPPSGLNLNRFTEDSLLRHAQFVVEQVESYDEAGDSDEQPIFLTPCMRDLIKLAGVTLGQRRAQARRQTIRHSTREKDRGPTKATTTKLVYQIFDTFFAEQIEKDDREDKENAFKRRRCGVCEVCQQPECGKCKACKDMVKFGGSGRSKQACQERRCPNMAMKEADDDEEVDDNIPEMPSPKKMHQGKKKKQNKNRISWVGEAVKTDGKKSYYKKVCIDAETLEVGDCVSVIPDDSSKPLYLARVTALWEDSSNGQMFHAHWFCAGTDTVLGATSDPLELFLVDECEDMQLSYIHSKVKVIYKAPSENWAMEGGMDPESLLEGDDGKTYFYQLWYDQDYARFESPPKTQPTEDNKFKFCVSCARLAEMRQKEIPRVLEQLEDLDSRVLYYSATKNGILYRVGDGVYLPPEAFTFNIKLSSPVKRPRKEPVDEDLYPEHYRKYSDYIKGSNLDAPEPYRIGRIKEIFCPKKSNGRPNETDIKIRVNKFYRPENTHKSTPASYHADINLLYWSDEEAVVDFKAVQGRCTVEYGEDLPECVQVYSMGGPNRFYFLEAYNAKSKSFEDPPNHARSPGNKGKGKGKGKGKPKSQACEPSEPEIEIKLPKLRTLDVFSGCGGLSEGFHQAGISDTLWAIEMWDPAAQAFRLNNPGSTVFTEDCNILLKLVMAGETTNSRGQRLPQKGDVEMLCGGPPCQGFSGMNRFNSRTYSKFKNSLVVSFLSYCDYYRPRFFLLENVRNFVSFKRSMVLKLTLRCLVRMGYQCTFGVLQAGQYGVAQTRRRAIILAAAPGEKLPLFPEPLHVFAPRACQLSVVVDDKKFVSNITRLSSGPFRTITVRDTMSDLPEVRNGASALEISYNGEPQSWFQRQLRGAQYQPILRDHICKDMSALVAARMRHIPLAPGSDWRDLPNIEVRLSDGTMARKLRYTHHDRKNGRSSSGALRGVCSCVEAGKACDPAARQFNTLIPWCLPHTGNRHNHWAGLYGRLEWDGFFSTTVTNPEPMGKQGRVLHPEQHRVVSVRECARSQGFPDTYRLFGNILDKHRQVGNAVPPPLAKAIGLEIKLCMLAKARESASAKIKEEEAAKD
LMPTP block – blocks human LMPTP phosphatase | P24666 | recombinant LMPTP-A, OMFP fluorogenic substrate, fluorescence intensity | 360,000 compounds, 0.22% hits | AID 651560 | inhibition, % at 20 µM;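 active = compounds that cut the enzyme signal by at least half of the control window in the single-dose screen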;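 also: plate controls were DMSO wells with enzyme plus substrate for no effect and substrate without enzyme for full effect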
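Test system: LMPTP-A phosphatase enzyme. Amount: LMPTP-A at 0.625 nM final in the reaction. Reagent: OMFP substrate, 400 µM final. Times: 50 min at room temperature. Signal: endpoint fluorescence intensity from OMFP dephosphorylation. Read-out basis: % inhibition. Benchmarks: no-enzyme and uninhibited controls.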
SUMO1-SIM PPI – alters human SUMO1 binding to SIM partners. P63165. SUMO1 binding to a labelled peptide, TR-FRET, 1 h. inhibition, % at 20 µM. 360,000 compounds, 0.33% hits; in the data active = inhibition above about 37%
STEP block – inhibitors of human striatal-enriched phosphatase STEP; recombinant STEP, OMFP fluorogenic substrate, fluorescence; inhibition, % at 20 µM; 360,000 compounds, 0.25% hits; AID 588621;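 active = inhibition at 20 µM, scaled per plate between control wells, above about 37%, limit read from the data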;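 also: 0% = DMSO with enzyme and substrate and 100% = substrate only without enzyme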
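Also added – OMFP at 25 µM · Test system – STEP tyrosine phosphatase · Technique – FITC-channel fluorescence of OMFP product · Schedule – 20 min at room temperature, dark · Evaluation – control-normalized % inhibition with plate pattern correction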
Scp1 inh – Scp-1 (human) phosphatase inhibition; Q9GZU7; Recombinant Scp1, phosphopeptide, malachite green phosphate absorbance; inhibition, % at 20 µM; 340,000 compounds, 0.88% hits;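 active = inhibition above about 50% at 20 µM, limit read from the data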;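 also: plate controls were DMSO wells with enzyme for no effect and wells lacking enzyme for full effect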
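Times: enzyme reaction 45 min at room temperature, colour 5 min, stabilisation 30 min. Material: SCP-1 catalytic fragment, aa 76-261. Medium: Acidic Tris acetate buffer with magnesium and detergent. Signal: colorimetric free-phosphate detection, absorbance 630 nm. Read-out basis: % inhibition of SCP-1 phosphate liberation. Reagent: Phosphorylated 17-residue peptide substrate.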
DNMT1 interf DR – counter-screen for DNMT1 inhibitors: spectral interference, dose response | IC50, µM | molecular beacon fluorescence | 200 tested, under 10 active | shares compounds with DNMT1 block; call rule not given here
DNMT1 confirm – DNMT1 inhibition confirmation, single concentration; shares compounds with DNMT1 block; DNMT1 molecular beacon HinP1I cleavage, fluorescence; inhibition, % at 10 µM; 2,300 compounds, 8% hits;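 active = average inhibition of at least 30% in the single-concentration confirmation test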
Beacon interf – beacon fluorescence artifact counter-screen; shares compounds with DNMT1 block; DNMT1 molecular beacon spectral interference counterscreen, fluorescence 485/520; activation (fluorescence interference), % at 10 µM; 2,300 compounds, 1% hits;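 active = activation of at least 30% at 10 µM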;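 also: DNMT1 catalytic domain with a HinP1I cleavage step and a FAM/dabcyl DNA beacon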
* hit, by the source's call; nt = not tested or not shown. Only some compounds are listed: those with a hit (about 1.7% of all), similar ones and a draw of the others.

SMILES | DNMT1 block | LMPTP block | SUMO1-SIM PPI | STEP block | Scp1 inh | DNMT1 confirm | Beacon interf | others
Cc1ccc(-c2nc3c(c(=O)[nH]c(=O)n3Cc3ccccc3)n2C)o1 | 70* | 10 | 0 | 2 | 27 | 4 | 0
O=C(O)CCCCCN1C(=O)/C(=C\c2cn(-c3ccccc3)nc2-c2cccs2)SC1=S | 85* | 5 | 114* | 2 | 66* | 44* | -5 | DNMT1 interf DR=60*
COc1ccc(C(C)(C)C)cc1NC(=O)c1ccc2c(c1)SC1=NS(=O)(=O)CCN12 | 69* | -1 | -2 | 0 | -9 | 0 | 2
O=P(c1ccccc1)(c1ccccc1)c1ccccc1C(Br)Br | 0 | 1 | 4 | 1 | nt | nt | nt
Cc1cc(NC(=O)Cc2cccs2)no1 | 111* | 55* | 8 | 9 | 84* | 3 | -6
COc1ccc2cc(OCC(=O)NNC(=O)Nc3ccc(C(C)=O)cc3)ccc2c1 | 72* | 23 | -18 | 6 | 0 | 6 | -3
Cc1ccc(-c2csc3ncn(CC#N)c(=O)c23)cc1 | 48 | 1 | 11 | -1 | 8 | 5 | 6
Cc1ccc2nc(NC(=O)C3CCN(S(=O)(=O)c4cc([N+](=O)[O-])ccc4Cl)CC3)sc2c1 | 60* | 4 | 3 | 0 | 64* | 2 | -3
Cc1nnc(SCC(=O)NCc2ccco2)[nH]c1=O | 20 | -1 | 9 | 2 | 18 | nt | nt
CCc1nc(Nc2ccc(OC)c(OC)c2)c2nnn(Cc3ccccc3Cl)c2n1 | 105* | 5 | 0 | 4 | 9 | 2 | 6
CN(CCO)c1ccc2c(c1)OC[C@@H](Cc1ccccc1)NS2(=O)=O | nt | 0 | 1 | nt | nt | nt | nt
Cc1ccc([N+](=O)[O-])cc1-c1ccc(/C=C(\C#N)c2[nH]nc(N)c2C#N)o1 | 84* | 71* | 58* | 37 | 36 | 6 | -6
CC(C)(C)OC(=O)NCc1ccc(NC(=O)c2nc[nH]c2C(=O)NCCCCNC(=O)c2[nH]cnc2C(=O)Nc2ccc(CNC(=O)OC(C)(C)C)cc2)cc1 | 61* | -3 | 24 | -6 | -4 | 0 | 1
O=C(COC(=O)/C=C/c1cccc(F)c1)NC1CCCCCC1 | 1 | 0 | -10 | 1 | -5 | nt | nt
O=[N+]([O-])c1ccc(NN=Cc2cccc([N+](=O)[O-])c2)cc1 | 72* | 36 | -14 | 13 | -8 | 4 | -1
CCOC(=O)C1(Cc2ccccc2)C(=O)Nc2ccccc21 (centres undefined) | 2 | -1 | 4 | -1 | -10 | nt | nt
CC1(C(=O)NS(=O)(=O)Cc2cccc(Cl)c2)CCN1C(=O)c1ccc(C2CCCCC2)cc1 (centres undefined) | 78* | -1 | 5 | 0 | nt | 4 | 3
C/C(=N\NC(=O)c1cc(O)cc(O)c1)c1ccc(NC(=O)Cc2ccccc2)cc1 | 85* | 69* | 78* | 98* | 87* | 51* | -2 | DNMT1 interf DR=>99
CCCOc1ccc(Cc2nn3c(=O)/c(=C/c4ccco4)sc3nc2=O)cc1 | 86* | 6 | 8 | 6 | 31 | 5 | 4
CCC(=O)Nc1nnc(S(=O)(=O)N2CCCCCC2)s1 | 5 | 0 | 6 | 2 | 7 | nt | nt
COc1ccc(N(CC(=O)NCCSCc2ccco2)S(=O)(=O)c2ccccc2)cc1 | 76* | 1 | 0 | 1 | -13 | 4 | 5
O=C(c1coc(=O)c(Br)c1)N1CCCc2ccccc21 | 58* | 10 | 9 | 6 | 19 | 2 | 3
Cc1nn(CC(=O)NC2C(=O)N3C(C(=O)O)=C(CSc4nnnn4C)CSC23)cc1Br (centres undefined) | 2 | 0 | -1 | -1 | 10 | nt | nt
CCN(C(=O)COC(=O)c1ncc(Cl)c(Cl)c1Cl)c1c(N)n(Cc2ccccc2)c(=O)[nH]c1=O | 5 | 0 | 2 | -1 | -6 | nt | nt
CCn1cc(C(=O)NCC(C)C)c(=O)c2cc(F)c(N3CCN(C(=O)c4ccco4)CC3)cc21 | 0 | 1 | 9 | -2 | 2 | nt | nt
SMILES | DNMT1 block | LMPTP block | SUMO1-SIM PPI | STEP block | Scp1 inh | DNMT1 confirm | Beacon interf | others
NC1=NC[C@@H](Cc2ccc(O)cc2)N1CCC12CC3CC(CC(C3)C1)C2 | 58* | 0 | 2 | 0 | 4 | 0 | -1
Cc1ccc(-c2nc3c(c(=O)c4ccccc4n3C)c(=O)n2-c2ccc(F)cc2)cc1 | 27 | -1 | -60 | 1 | 3 | nt | nt
COc1ccc2nc(NCCO)[nH]c2c1 | -1 | -2 | 4 | -3 | -5 | nt | nt
COc1ccc(-c2csc3nc(C(C)(C)C)oc(=O)c23)cc1OC | 0 | -2 | 4 | -4 | -12 | nt | nt
CCc1cccc(CC)c1-n1c(SCC(=O)c2c(N)n(C)c(=O)n(C)c2=O)nnc1-c1cccnc1 | 59* | 1 | 3 | 3 | -2 | 0 | -3
CCOc1ccc(NC(=O)CN(C)C(=O)c2cc3c(s2)CCCCC3)cc1OCC | -2 | 2 | -6 | 4 | -4 | nt | nt
CCCCNC(=O)c1nc(C2CCN(S(=O)(=O)c3ccccc3)CC2)oc1-c1cccc(C(F)(F)F)c1 | -1 | 4 | 4 | 3 | nt | nt | nt
O=S(=O)(Cc1noc(-c2ccc(Cl)cc2)n1)Cc1ccco1 | 83* | 27 | 3 | 6 | 15 | 1 | 3
O=C(Nc1ccc2c(c1)C(=O)NC2=O)c1ccccc1 | 0 | -18 | -21 | 0 | -6 | nt | nt
COc1ccc(NC(=O)CC2Nc3cc(C)c(C)cc3NC2=O)c([N+](=O)[O-])c1 (centres undefined) | 59* | 3 | -21 | 4 | 4 | 1 | 2
Cc1nn(CCCC(=O)NCc2ccc(Cl)cc2)c(C)c1[N+](=O)[O-] | 69* | -1 | -2 | 1 | -11 | 2 | 1
CCO[C@@H]1OC(C(=O)O)=C[C@H](c2ccc(Br)cc2)[C@H]1CCCO | 3 | 2 | -6 | 4 | -3 | nt | nt
O=C1CC(=O)N(Cc2ccco2)C(=O)N1 | 109* | 51* | 25 | 95* | 66* | 105* | -5 | DNMT1 interf DR=>99
COC(=O)c1ccc(-c2nc(O)c(C)s2)cc1 | 0 | 1 | -7 | 10 | -6 | nt | nt
CC1=NN(c2ccc(C)c(C)c2)C(=O)/C1=C\C=C\c1ccc([N+](=O)[O-])o1 | 91* | 6 | -6 | 3 | 65* | 14 | -3
COCCNC(=O)C1(C)CCCN(Cc2ccccc2N(C)C)C1 (centres undefined) | 7 | -1 | 5 | 1 | nt | nt | nt
O=C(/C=C/c1ccccc1)NC(=S)Nc1ccccc1 | 2 | -1 | -1 | 2 | 3 | nt | nt
Cc1ccc(C(=O)NCc2ccccc2CN2CCCC2)cc1S(=O)(=O)N1CCOCC1 | -1 | 0 | 1 | 2 | -4 | nt | nt
Nc1c(N2CCOCC2)cc(Cl)c2nonc12 | 3 | -1 | 9 | 15 | 0 | nt | nt
O=C(O)/C(=C\c1cccc(C(F)(F)F)c1)c1ccc(S(=O)(=O)N2CCCC2)s1 | 11 | -1 | -4 | -2 | 11 | nt | nt
Cn1nc(CC(=O)NC2CCCCCCCCCCC2)c2ccccc2c1=O | 69* | 0 | -5 | 2 | 7 | 1 | 0

Screening data as filed in PubChem.
